Assay results reported in ChEMBL document CHEMBL1148736, “N-Acylthiadiazolines, a new class of liver X receptor agonists with selectivity for LXRbeta” (J Med Chem, 2007).
pEC50: −log10 of the molar value. Activity calls are given as the source filed them. No cut-off for these calls is given here.

Legend:
Liver [1] = assay: Effect on ABCA1 gene expression in C57BL/6 mouse liver; type: functional, tissue-based
Method in brief: (§1)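 Male C57BL/6 mice, 10 weeks old, chow-fed, gavaged daily with vehicle or compound (20–200 mpk) for 3 days. Fasted overnight before the last dose; killed 3 h later. Tissue RNA analysed by TaqMan qRT-PCR.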

[2] = AUC in C57BL/6 mouse at 5 mg/kg, iv; type: ADME, organism-based; parameters: dose 5 mg/kg, route intravenous; conditions: plasma
Method in brief: (§2)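 Mouse PK study, IV and PO; compound formulated at 2.5 mg/mL in PEG300/Tween 80 (4:1). IV dose 5 mpk (AUC, Cmax, clearance, Vss); oral dose 20 mpk (AUC, Cmax, bioavailability, t1/2).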

[3] = AUC in C57BL/6 mouse at 20 mg/kg, po; type: ADME, organism-based; parameters: dose 20 mg/kg, route oral; conditions: plasma; method in brief: as §2
[4] = molecular target: T1, Oxysterols receptor LXR-alpha (Homo sapiens, UniProt Q13133); assay: Agonist activity at GAL-linked human LXRalpha expressed in THP1 cells assessed as stimulation of coactivator recruitment by FRET assay; type: functional
T1 sequence (Q13133 whole entry): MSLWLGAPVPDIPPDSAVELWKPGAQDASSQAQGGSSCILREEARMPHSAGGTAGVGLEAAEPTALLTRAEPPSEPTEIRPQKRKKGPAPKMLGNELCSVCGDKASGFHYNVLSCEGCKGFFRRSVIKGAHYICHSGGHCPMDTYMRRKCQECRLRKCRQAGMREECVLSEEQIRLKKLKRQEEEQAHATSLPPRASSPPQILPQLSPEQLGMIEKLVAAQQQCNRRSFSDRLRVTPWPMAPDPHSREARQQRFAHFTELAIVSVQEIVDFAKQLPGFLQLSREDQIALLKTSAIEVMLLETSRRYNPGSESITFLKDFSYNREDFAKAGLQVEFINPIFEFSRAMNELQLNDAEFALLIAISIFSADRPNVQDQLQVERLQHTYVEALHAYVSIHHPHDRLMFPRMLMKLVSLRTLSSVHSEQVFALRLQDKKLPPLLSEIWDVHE
Method in brief: (§3)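 Cell-free TR-FRET coactivator recruitment: 20 nM His-tagged hLXRα or hLXRβ, 300 nM biotinylated SRC-1 peptide, Eu-anti-His antibody, APC-streptavidin. 12-point curves from 20 µM; 1 h at 37 °C. Duplicate. %E = maximal coactivator recruitment relative to reference dual agonist in same experiment.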

[5] = molecular target: T2, Oxysterols receptor LXR-alpha (Homo sapiens) (UniProt Q13133); assay: Agonist activity at GAL-linked human LXRalpha expressed in THP1 cells assessed as stimulation of co-activator recruitment by FRET assay relative to GW-3965; type: functional; method in brief: as §3
T2 sequence (whole entry): T1 sequence (Q13133 whole entry)

[6] = molecular target: T3, Oxysterols receptor LXR-beta (Homo sapiens, UniProt P55055); assay: Agonist activity at GAL-linked human LXRbeta expressed in THP1 cells assessed as stimulation of co-activator recruitment by FRET assay; type: functional; method in brief: as §3
T3 sequence (P55055 whole entry): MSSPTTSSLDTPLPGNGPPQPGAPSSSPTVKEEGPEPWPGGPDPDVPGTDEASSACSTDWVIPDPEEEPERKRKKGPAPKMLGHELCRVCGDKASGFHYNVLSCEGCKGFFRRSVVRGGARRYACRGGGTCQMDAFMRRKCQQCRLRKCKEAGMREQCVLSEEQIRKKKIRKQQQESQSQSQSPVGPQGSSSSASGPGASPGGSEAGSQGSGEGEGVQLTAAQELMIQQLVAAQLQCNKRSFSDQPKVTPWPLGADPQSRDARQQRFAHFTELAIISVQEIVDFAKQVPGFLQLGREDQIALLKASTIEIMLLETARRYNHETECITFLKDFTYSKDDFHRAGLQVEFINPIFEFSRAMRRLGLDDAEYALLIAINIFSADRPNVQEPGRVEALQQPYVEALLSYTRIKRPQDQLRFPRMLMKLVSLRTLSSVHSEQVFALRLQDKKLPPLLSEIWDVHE

[7] = molecular target: T4, Oxysterols receptor LXR-beta (Homo sapiens) (UniProt P55055); assay: Agonist activity at GAL-linked human LXRbeta expressed in THP1 cells assessed as stimulation of co-activator recruitment by FRET assay relative to GW-3965; type: functional; method in brief: as §3
T4 sequence (whole entry): T3 sequence (P55055 whole entry)

THP-1 [8] = assay: Increase in ABCA1 gene expression in THP1 cells at 1 uM relative to GW-3965; type: functional, Homo sapiens
Method in brief: (§4)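 THP-1 cells differentiated with 40 ng/mL PMA for 1 day, then switched to RPMI with 2% lipoprotein-deficient FBS. Compound added 6 h later at 1 or 10 µM in DMSO, incubated 24 h. ABCA1 mRNA by one-step TaqMan qRT-PCR, triplicate, multiplexed with 36B4; fold induction vs DMSO, expressed relative to reference dual agonist.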

THP-1 [9] = assay: Increase in ABCA1 gene expression in THP1 cells at 10 uM relative to GW-3965; type: functional, Homo sapiens; method in brief: as §4
Liver [10] = assay: Effect on SREBP1c gene expression in C57BL/6 mouse liver; type: functional, tissue-based; method in brief: as §1
[11] = Cmax in C57BL/6 mouse at 5 mg/kg, iv; type: ADME, organism-based; parameters: dose 5 mg/kg, route intravenous; conditions: in vivo; method in brief: as §2
[12] = Clearance in C57BL/6 mouse at 5 mg/kg, iv; type: ADME, organism-based; parameters: dose 5 mg/kg, route intravenous; conditions: in vivo; method in brief: as §2
[13] = Volume of distribution at steady state in C57BL/6 mouse at 5 mg/kg, iv; type: ADME, organism-based; parameters: dose 5 mg/kg, route intravenous; conditions: in vivo, read-out: Vss; method in brief: as §2
[14] = Cmax in C57BL/6 mouse at 20 mg/kg, po; type: ADME, organism-based; parameters: dose 20 mg/kg, route oral; conditions: in vivo; method in brief: as §2
[15] = Bioavailability in C57BL/6 mouse at 20 mg/kg, po; type: ADME, organism-based; conditions: in vivo; method in brief: as §2
[16] = Half life in C57BL/6 mouse at 20 mg/kg, po; type: ADME, organism-based; parameters: dose 20 mg/kg, route oral; conditions: in vivo; method in brief: as §2

## COc1cccc(C2SC(c3ccc(F)cc3)=NN2C(=O)c2c(F)cc(F)cc2F)c1OC (stereo unspecified)
Liver [1]
  Activity: inactive
[2]
  AUC: 35700 ng·h/mL
[3]
  AUC: 16800 ng·h/mL
[4]
  pEC50: 5.85
[5]
  Efficacy: 62%
[6]
  pEC50: 7.12
[7]
  Efficacy: 98%
THP-1 [8]
  Activity: 42%
THP-1 [9]
  Activity: 53%
Liver [10]
  Activity: inactive
[11]
  Cmax: 70.9 µM
[12]
  clearance: 2.26 mL/min/kg
[13]
  Vd: 0.44 L/kg
[14]
  Cmax: 6.9 µM
[15]
  bioavailability: 11%
[16]
  half-life: 4.5 h
